Data published in PubChem BioAssay AID743061 (The Scripps Research Institute Molecular Screening Center, 2013).

The compounds below were run against Methionine--tRNA ligase, mitochondrial (Homo sapiens) (UniProt Q96GW9) (assay: human mtMetRS tRNA charging inhibition – biochemical, radioactivity, round 1, selectivity assay for T. brucei MetRS inhibitor project, late-stage follow-up (AID 743061;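 further: 0% = DMSO with full reaction and 100% = DMSO wells lacking tRNA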)). Conditions: recombinant human mtMetRS, [3H]Met tRNA charging, at 1 µM, stronger effect = higher value.
Procedure, shortened: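 System: human mitochondrial MetRS enzyme / Buffer or medium: pH 8.0 reaction buffer containing 2.5 mM ATP / Probe or stimulus: 240 nM [3H]methionine with bulk E. coli tRNA acceptor / Doses: 10 and 1 µM / Times: 15 min compound–enzyme preincubation, then 1 h reaction at room temperature / Detection: scintillation counts of TCA-precipitated charged tRNA on filters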

Row | Structure (SMILES) | inhibition [%]
1 | O=C(Cn1cc(C(=O)COc2ccccc2)c2ccccc21)Nc1cccc(C(F)(F)F)c1 | -22.6
2 | CC(=O)N(CCc1ccccc1)C1CC(=O)N(c2ccc(Cl)cc2)C1=O (centres undefined) | -19.9
3 | CC(C)(C)[C@@H]1C=C(C(=O)NCc2nc3ccccc3[nH]2)O[C@H](OCc2ccc(CO)cc2)C1 | -10.6
4 | O=C(NCc1nc2ccccc2[nH]1)C1=C[C@@H](c2ccc(Br)cc2)C[C@@H](OCCCCO)O1 | -9.46
5 | CCN(CC)C(=O)C(=O)c1cn(CC(=O)N(CC)c2ccccc2)c2ccccc12 | 2.19
6 | COc1cccc(NC(=O)C2CC(=O)n3c(nc4ccccc43)N2)c1 (centres undefined) | 1.46
7 | COc1ccccc1NS(=O)(=O)c1cccc(NC(=O)Nc2ccccc2)c1 | -9.69
8 | Cc1cccc2[nH]c(CCN(C)C(=O)c3cccc(C4CCNC4)c3)nc12 (centres undefined) | -6.15
9 | CNC(=S)N(CCc1ccccc1)C1CC(=O)N(c2ccc(Br)cc2)C1=O (centres undefined) | 39
10 | O=C(NCCc1nc2ccccc2[nH]1)c1ccc(Cl)c(Cl)c1 | 2.38
11 | COc1ccccc1-n1c(SCC(=O)Nc2ccc(Cl)cc2)nc(O)c(Cc2ccccc2)c1=O | -31.6
12 | Cc1ccc(NC(=O)CN(C)C(=O)CCSc2ccc(F)cc2)cc1 | -35.7
13 | CCN(CC)C(=O)C(=O)c1cn(CC(=O)Nc2ccccc2OC)c2ccccc12 | -10.6
14 | CC(=O)N(CCc1ccccc1)C1CC(=O)N(c2ccc(Br)cc2)C1=O (centres undefined) | -17.2
15 | CCO[C@@H]1OC(C(=O)NCc2nc3ccccc3[nH]2)=C[C@H](c2ccc(Br)cc2)[C@H]1CCCO | -4.89
16 | CCN(CC)C(=O)C(=O)c1cn(CC(=O)Nc2cccc(OC)c2)c2ccccc12 | 10.6
17 | C[C@H](O)[C@@H]1C(=O)N2CCc3c([nH]c4ccccc34)[C@@H]2C[C@@H]1N(C)Cc1ccc2c(c1)OCO2 | -17.7
18 | O=C(CN1CCSC1=NCc1ccccc1)c1ccc(Cl)c(Cl)c1 | -25.1
19 | O=C1[C@@H]2Cc3c([nH]c4ccccc34)C(c3cccc([N+](=O)[O-])c3)N2C(=O)CN1CCCO (some centres undefined) | -17.4
